From paper PMC9526468 (Thyroid, 2022) come the findings set out here.

Holding throughout (assay): radiolabelled iodothyronine uptake inhibition in transfected COS1 cells
Type in all cases: cell-based

The target of assay [1] is T1, MCT10 (hMCT10) (Homo sapiens, UniProt Q8TF71).
T1 sequence (Q8TF71 1-515): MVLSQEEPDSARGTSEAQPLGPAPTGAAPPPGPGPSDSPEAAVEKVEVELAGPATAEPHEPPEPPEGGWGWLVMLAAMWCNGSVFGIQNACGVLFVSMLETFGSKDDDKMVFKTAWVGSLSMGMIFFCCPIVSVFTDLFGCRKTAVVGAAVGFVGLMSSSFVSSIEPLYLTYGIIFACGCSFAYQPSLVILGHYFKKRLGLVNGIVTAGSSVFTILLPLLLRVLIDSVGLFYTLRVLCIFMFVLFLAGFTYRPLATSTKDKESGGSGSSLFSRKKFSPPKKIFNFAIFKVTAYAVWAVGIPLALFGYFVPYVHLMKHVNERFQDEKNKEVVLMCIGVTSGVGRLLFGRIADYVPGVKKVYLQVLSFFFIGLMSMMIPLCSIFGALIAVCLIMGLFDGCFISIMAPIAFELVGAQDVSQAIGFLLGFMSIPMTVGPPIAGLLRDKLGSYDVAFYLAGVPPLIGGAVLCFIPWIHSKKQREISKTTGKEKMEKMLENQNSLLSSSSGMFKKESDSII

Assay [2] concerns the target T2, OATP1A2 (Human (h) OATP1A2) (Homo sapiens, UniProt P46721).
T2 sequence (P46721 1-670): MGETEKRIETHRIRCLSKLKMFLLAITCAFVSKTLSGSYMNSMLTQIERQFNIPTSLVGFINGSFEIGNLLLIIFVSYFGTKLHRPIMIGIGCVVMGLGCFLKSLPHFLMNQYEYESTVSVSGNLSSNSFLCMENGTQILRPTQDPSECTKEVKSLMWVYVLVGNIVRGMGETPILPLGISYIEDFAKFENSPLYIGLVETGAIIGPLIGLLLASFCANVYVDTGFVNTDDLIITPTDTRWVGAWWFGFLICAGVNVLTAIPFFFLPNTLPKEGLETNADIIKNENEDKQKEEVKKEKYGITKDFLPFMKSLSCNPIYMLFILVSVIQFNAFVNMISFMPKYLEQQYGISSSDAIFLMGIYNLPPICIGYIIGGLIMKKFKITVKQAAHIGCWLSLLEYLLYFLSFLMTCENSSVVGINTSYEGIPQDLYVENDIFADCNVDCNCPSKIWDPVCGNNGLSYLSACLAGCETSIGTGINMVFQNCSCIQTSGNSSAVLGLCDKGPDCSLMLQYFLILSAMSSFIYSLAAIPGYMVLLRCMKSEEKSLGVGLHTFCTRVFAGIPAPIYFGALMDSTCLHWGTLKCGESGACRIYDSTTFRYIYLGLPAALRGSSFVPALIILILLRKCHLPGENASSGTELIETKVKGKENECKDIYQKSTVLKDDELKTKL

Assay [3] addresses MCT8 (hMCT8) (Homo sapiens, UniProt P36021).
Assay [4] has as its target LAT1 (hSLC7A5, cotransfected with hSLC3A2) (Homo sapiens, UniProt Q01650). The gist of the method:
(§1)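 COS1 cells cotransfected with 100 ng transporter vector, 100 ng hSLC3A2 (4F2 heavy chain), and 50 ng hCRYM to limit efflux; empty vector served as control. At 48 h post-transfection, cells were washed in BSA-free DPBS+Ca²⁺/Mg²⁺/0.1% glucose. They were then incubated at 37°C with 1 nM 3,3′-T2 plus [¹²⁵I]-3,3′-T2 (5 × 10⁴ cpm) and increasing inhibitor concentrations or vehicle. Finally, cells were rinsed, lysed in 0.1 N NaOH, and gamma-counted.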

For assay [5], the target named is T3, LAT2 (hSLC7A8, cotransfected with hSLC3A2) (Homo sapiens, UniProt Q9UHI5).
T3 sequence (Q9UHI5 1-535): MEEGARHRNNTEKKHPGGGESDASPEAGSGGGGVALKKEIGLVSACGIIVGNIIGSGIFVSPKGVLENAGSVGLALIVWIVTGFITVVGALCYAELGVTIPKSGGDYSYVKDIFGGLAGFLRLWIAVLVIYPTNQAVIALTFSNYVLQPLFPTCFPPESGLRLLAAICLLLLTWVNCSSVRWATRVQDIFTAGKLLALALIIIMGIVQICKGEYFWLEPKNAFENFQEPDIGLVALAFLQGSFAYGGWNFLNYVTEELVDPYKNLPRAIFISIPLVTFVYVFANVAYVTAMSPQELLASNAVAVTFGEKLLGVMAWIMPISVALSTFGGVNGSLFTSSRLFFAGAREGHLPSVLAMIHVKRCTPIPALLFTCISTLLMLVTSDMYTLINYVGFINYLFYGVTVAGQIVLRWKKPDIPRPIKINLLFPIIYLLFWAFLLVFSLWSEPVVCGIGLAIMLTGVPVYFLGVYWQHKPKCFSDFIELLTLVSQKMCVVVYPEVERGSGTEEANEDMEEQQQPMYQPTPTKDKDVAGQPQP
T3 sequence (P08195 2-529 partner): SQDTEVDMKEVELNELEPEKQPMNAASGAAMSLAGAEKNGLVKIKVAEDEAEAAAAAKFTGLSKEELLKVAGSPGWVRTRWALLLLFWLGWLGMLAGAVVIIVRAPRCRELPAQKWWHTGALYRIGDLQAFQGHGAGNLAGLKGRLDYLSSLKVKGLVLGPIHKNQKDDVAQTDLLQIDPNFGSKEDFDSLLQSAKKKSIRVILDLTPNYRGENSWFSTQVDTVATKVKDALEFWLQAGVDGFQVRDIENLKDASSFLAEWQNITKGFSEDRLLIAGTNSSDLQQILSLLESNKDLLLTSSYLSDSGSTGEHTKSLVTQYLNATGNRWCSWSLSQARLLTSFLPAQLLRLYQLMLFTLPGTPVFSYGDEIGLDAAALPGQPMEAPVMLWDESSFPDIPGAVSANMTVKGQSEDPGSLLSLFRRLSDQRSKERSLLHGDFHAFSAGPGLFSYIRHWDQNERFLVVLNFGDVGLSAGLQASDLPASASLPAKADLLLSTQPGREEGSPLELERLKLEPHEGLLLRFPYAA
An outline of the steps: as §1

The term IC50 denotes the concentration that gives 50% inhibition. Low readings indicate higher potency, high ones lower potency.

SMILES strings stand for the structures.

MCT8 (hMCT8), sequence (P36021 2-539): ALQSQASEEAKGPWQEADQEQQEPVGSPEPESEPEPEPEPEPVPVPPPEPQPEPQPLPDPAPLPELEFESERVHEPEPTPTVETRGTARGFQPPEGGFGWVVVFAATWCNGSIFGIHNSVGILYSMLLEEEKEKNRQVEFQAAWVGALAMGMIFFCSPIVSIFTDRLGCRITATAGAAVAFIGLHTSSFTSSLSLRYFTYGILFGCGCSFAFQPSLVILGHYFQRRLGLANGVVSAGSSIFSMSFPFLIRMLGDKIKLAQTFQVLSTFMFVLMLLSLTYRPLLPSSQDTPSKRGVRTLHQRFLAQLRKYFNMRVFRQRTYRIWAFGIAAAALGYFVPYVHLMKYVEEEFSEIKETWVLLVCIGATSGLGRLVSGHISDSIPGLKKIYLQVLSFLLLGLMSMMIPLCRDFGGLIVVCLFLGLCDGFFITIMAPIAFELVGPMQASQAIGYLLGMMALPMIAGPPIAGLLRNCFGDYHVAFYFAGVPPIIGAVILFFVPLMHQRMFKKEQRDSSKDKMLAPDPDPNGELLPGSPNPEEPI
LAT1 (hSLC7A5, cotransfected with hSLC3A2), sequence (Q01650 whole entry, one chain of several): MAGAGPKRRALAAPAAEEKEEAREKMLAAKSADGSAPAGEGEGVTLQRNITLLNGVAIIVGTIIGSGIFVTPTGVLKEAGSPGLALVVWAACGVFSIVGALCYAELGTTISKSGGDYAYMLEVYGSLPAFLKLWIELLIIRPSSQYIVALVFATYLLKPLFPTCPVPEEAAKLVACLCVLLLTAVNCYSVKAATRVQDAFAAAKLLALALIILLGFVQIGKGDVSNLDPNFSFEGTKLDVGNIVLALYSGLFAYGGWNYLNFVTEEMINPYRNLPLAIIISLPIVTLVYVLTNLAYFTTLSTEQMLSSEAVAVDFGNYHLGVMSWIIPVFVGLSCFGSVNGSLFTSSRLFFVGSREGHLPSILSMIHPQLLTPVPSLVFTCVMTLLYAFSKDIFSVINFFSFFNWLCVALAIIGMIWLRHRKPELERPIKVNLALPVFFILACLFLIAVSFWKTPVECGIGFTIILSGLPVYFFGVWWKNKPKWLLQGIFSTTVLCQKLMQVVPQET

Compound `N[C@@H](Cc1c[nH]c2ccccc12)C(=O)O` [L-tryptophan] returned an IC50 in assay [1] of more than 10000 µM.

`C[C@@H]1O[C@@H](O[C@H]2[C@H](Oc3cc(O)c4c(c3)O[C@H](c3ccc(O)cc3)CC4=O)O[C@H](CO)[C@@H](O)[C@@H]2O)[C@H](O)[C@H](O)[C@H]1O` [Naringin] showed an IC50 in assay [2] of 23 µM.

As to `COc1ccc(CCN(C)CCCC(C#N)(c2ccc(OC)c(OC)c2)C(C)C)cc1OC` (stereo not shown) [Verapamil], the IC50 in assay [1] was more than 100 µM; in assay [2], 1.5 µM; in assay [3], approximately 100 µM.

With `COc1cc([C@@H]2Oc3c(O)cc([C@H]4Oc5cc(O)cc(O)c5C(=O)[C@@H]4O)cc3[C@H]2CO)ccc1O` [Silychristin], the IC50 in assay [2] was more than 10 µM; in assay [3], 0.12 µM.

As to `NC1(C(=O)O)CC2CCC1C2` (stereo not shown) [BCH, 2-Amino-2-norbornanecarboxylic acid], the IC50 was 146 µM in assay [4] and approximately 100 µM in assay [5].

Compound `CO[C@H]1/C=C/O[C@@]2(C)Oc3c(C)c(O)c4c(O)c(c(/C=N/N5CCN(C)CC5)c(O)c4c3C2=O)NC(=O)/C(C)=C\C=C\[C@H](C)[C@H](O)[C@@H](C)[C@@H](O)[C@@H](C)[C@H](OC(C)=O)[C@@H]1C` [Rifampicin] displayed an IC50 in assay [2] of 50 µM.
